Reference: ChEMBL document CHEMBL1130379, “3-[2-(Pyrrolidin-1-yl)ethyl]indoles and 3-[3-(piperidin-1-yl)propyl]indoles: agonists for the h5-HT1D receptor with high selectivity over the h5-HT1B subtype” (J Med Chem, 1997)

Assays:
[1] = target: T1, 5-hydroxytryptamine receptor 1D (Homo sapiens, UniProt P28221); test: Measurement of agonist induced [35S]GTP-gamma-S, binding in CHO cells stably transfected with 5-hydroxytryptamine 1D receptor.; format: functional, cell-based
Procedure, shortened: (§1)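 Agonist-induced [35S]GTPγS binding was measured in CHO cells stably transfected with human 5-HT1D receptors. The output was EC50 together with intrinsic efficacy, expressed as percent of the maximal 5-HT response.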

[2] = target: 5-hydroxytryptamine receptor 1B (Homo sapiens, UniProt P28222); test: Binding affinity to human cloned 5-hydroxytryptamine 1B receptor in CHO cells by [3H]5-HT binding displacement.; format: cell-based
5-hydroxytryptamine receptor 1B, sequence (P28222 whole entry): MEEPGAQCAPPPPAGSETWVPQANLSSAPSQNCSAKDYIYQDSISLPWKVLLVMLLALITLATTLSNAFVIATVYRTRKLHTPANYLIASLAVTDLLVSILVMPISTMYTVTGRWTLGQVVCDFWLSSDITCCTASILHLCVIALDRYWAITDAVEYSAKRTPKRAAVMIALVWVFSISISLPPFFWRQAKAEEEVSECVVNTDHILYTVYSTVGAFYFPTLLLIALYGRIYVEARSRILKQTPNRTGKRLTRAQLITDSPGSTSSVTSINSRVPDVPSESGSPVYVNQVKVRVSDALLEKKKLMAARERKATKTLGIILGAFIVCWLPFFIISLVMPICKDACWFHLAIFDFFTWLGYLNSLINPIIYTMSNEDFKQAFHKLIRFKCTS

[3] = target: T1, 5-hydroxytryptamine receptor 1D; test: Binding affinity by displacement to human cloned 5-hydroxytryptamine 1D receptor in CHO cells by [3H]5-HT displacement.; format: cell-based
Procedure, shortened: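 Cloned human 5-HT1D receptors were stably expressed in CHO cells. Compounds displaced [3H]-5-HT, used at the receptor's KD, and IC50 was read from the displacement. Values are the mean of two independent determinations, each run in triplicate.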

[4] = target: Serotonin 1 receptors; 5-HT1B & 5-HT1D (Homo sapiens) (UniProt P28222+P28221); test: Binding selectivity for 5-HT 1D/1B receptors; format: protein assay
[5] = Percent efficacy relative to 5-HT; format: functional; procedure, shortened: as §1
[6] = efficacy relative to 5-HT; format: functional
Procedure, shortened: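 Agonist-induced [35S]GTPγS binding in CHO cells stably transfected with human 5-HT1D receptors. Intrinsic efficacy is expressed as percent of the maximal 5-HT response.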

T1 sequence (P28221 whole entry): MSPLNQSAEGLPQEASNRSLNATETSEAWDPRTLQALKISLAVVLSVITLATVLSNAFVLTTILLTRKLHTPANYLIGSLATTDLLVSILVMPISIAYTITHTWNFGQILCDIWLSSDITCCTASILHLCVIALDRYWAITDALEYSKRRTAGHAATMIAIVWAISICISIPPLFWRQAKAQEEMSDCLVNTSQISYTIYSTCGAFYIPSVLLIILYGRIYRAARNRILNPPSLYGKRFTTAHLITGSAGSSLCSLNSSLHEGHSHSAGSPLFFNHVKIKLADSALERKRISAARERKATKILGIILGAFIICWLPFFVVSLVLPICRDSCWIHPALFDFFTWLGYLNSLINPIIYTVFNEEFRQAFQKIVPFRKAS

Row | SMILES | EC50 [1] | IC50 [2] | IC50 [3] | Selectivity ratio [4] | Efficacy [5] | Efficacy [6]
1 | c1ccc(CNCC2CCN(CCc3c[nH]c4ccc(-n5cnnc5)cc34)C2)cc1 (single isomer, unassigned) | 4.1 nM | 50 nM | 1.6 nM | 31 | 102% | –
2 | c1ccc(CNC2CCN(CCCc3c[nH]c4ccc(-n5cnnc5)cc34)CC2)cc1 | 8 nM | 125 nM | 4.8 nM | 26 | 76% | –
3 | c1cc2[nH]cc(CCCN3CCCCC3)c2cc1-n1cnnc1 | – | 15 nM | 24 nM | 0.6 | – | –
4 | CN(C)CCc1c[nH]c2ccc(-n3cnnc3)cc12 | 0.45 nM | 1.4 nM | 0.3 nM | 4.7 | 117% | –
5 | c1ccc(CO[C@@H]2CCN(CCc3c[nH]c4ccc(-n5cnnc5)cc34)C2)cc1 (stereo in doubt; 4b) [listing 1 of 2 here] | 15 nM | 146 nM | 6.3 nM | – | – | –
6 | c1ccc(CNC[C@@H]2CCN(CCc3c[nH]c4ccc(-n5cnnc5)cc34)C2)cc1 | 0.93 nM | 47 nM | 0.5 nM | 94 | 100% | –
7 | OC[C@H](NC1CCN(CCCc2c[nH]c3ccc(-n4cnnc4)cc23)CC1)c1ccc(F)cc1 | 1.1 nM | 185 nM | 0.9 nM | 206 | 104% | –
8 | CN(C)CCc1c[nH]c2ccc(Cn3cncn3)cc12 | – | – | – | – | 90% | –
9 | c1ccc(CO[C@@H]2CCN(CCc3c[nH]c4ccc(-n5cnnc5)cc34)C2)cc1 (stereo in doubt; 4c) [listing 1 of 2 here] | – | – | – | 12 | 84% | –
10 | c1ccc(COC[C@@H]2CCN(CCc3c[nH]c4ccc(-n5cnnc5)cc34)C2)cc1 | 2.1 nM | 88 nM | 2.3 nM | 38 | 68% | –
11 | CNS(=O)(=O)Cc1ccc2[nH]cc(CCN(C)C)c2c1 | – | – | – | – | – | 100%
12 | c1cc2[nH]cc(CCN3CCCCC3)c2cc1-n1cnnc1 | – | 568 nM | 200 nM | 3 | – | –
13 | CN(Cc1ccccc1)[C@@H]1CCN(CCc2c[nH]c3ccc(-n4cnnc4)cc23)C1 | – | 210 nM | 38 nM | 5.5 | – | –
14 | O=C(c1ccc(F)cc1)C1CCN(CCn2c(=O)[nH]c3ccccc3c2=O)CC1 [KETANSERIN] | – | 6500 nM | 260 nM | 25 | – | –
15 | c1cc2[nH]cc(CCN3CCCC3)c2cc1-n1cnnc1 | 2.6 nM | 30.2 nM | 3.4 nM | 9 | 120% | –
16 | CN(Cc1ccccc1)C1CCN(CCCc2c[nH]c3ccc(-n4cnnc4)cc23)CC1 | 1.6 nM | 145 nM | 2.2 nM | 66 | 94% | –
17 | CN(Cc1ccccc1)C[C@@H]1CCN(CCc2c[nH]c3ccc(-n4cnnc4)cc23)C1 | 1.6 nM | 33 nM | 0.7 nM | 47 | 102% | –
18 | c1ccc(CO[C@@H]2CCN(CCc3c[nH]c4ccc(-n5cnnc5)cc34)C2)cc1 (stereo in doubt; 4b) [listing 2 of 2 here] | – | – | – | 23 | 81% | –
19 | C[C@@H](NC1CCN(CCCc2c[nH]c3ccc(-n4cnnc4)cc23)CC1)c1ccccc1 | 1.5 nM | 35 nM | 0.35 nM | 100 | 96% | –
20 | CN(Cc1ccccc1)CC1CCN(CCCc2c[nH]c3ccc(-n4cnnc4)cc23)CC1 | 0.9 nM | 28 nM | 0.95 nM | 29 | 93% | –
21 | c1ccc(CO[C@@H]2CCN(CCc3c[nH]c4ccc(-n5cnnc5)cc34)C2)cc1 (stereo in doubt; 4c) [listing 2 of 2 here] | 33 nM | 280 nM | 23 nM | – | – | –
22 | OC[C@H](NC1CCN(CCCc2c[nH]c3ccc(-n4cnnc4)cc23)CC1)c1ccccc1 | 1.8 nM | 114 nM | 1.3 nM | 88 | 95% | –
